In ChEMBL document CHEMBL3593173, “Discovery of novel N-(5-(tert-butyl)isoxazol-3-yl)-N'-phenylurea analogs as potent FLT3 inhibitors and evaluation of their activity against acute myeloid leukemia in vitro and in vivo” (Bioorg Med Chem, 2015) one finds IC50 and solubility data, which are given here for 28 compounds.

≈ marks a conversion by molar mass, not a printed value.

One data set relates to MV4-11. The experiment in a line: Cytotoxicity against human MV4-11 cells incubated for 72 hrs by MTT assay. The format is functional, cell-based. The settings on record: MV4-11, 72 h. The essentials:
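Leukemia cells were grown with 10% FBS at 37 °C in 5% CO₂; MV4-11 was kept in IMDM. Cells were seeded at 1–4 × 10⁴ per well, and an equal volume of medium containing increasing inhibitor concentrations was added. MTT was added for 2–4 h, formazan was dissolved in DMSO, and OD was read at 570 nm to derive IC50.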

Data set [1] in a line: Solubility in PBS solution. The format is physicochemical.
A short description of data set [2]: Solubility in MeOH solution. The format is physicochemical.
A short description of data set [3]: Solubility in water. The format is physicochemical.
Data set [4] in a line: Solubility in EtOH solution. It is filed as physicochemical.

`CC(C)(C)c1cc(NC(=O)Nc2ccc(-c3nc4ccccc4s3)cc2)no1`: the IC50 in the data set with MV4-11 is 0.172 µM.

For `CCOc1ccn2cc(-c3ccc(NC(=O)Nc4cc(C(C)(C)C)on4)cc3)nc2c1`, in the data set with MV4-11, the midpoint of inhibition, the IC50, lay at 0.0116 µM.

In the case of `Cc1cccc2nc(-c3ccc(NC(=O)Nc4cc(C(C)(C)C)on4)cc3)cn12`, in the data set with MV4-11, half-maximal inhibition (IC50) was put at 0.0202 µM.

`CC(C)(C)c1cc(NC(=O)Nc2ccc(-c3cc4ccccc4o3)cc2)no1`: it took 0.195 µM to reach half-maximal inhibition with MV4-11 (IC50).

`CC(C)(C)c1cc(NC(=O)Nc2ccc(-c3cn4cc(Cl)ccc4n3)cc2)no1` gave an IC50 in the data set with MV4-11 of 0.0248 µM.

Regarding `C#Cc1ccc2nc(-c3ccc(NC(=O)Nc4cc(C(C)(C)C)on4)cc3)cn2c1`, the IC50 in the data set on MV4-11 is 0.00862 µM.

The compound `CC(C)(C)c1cc(NC(=O)Nc2ccc(-c3cn4ccncc4n3)cc2)no1` displayed an IC50 in the data set with MV4-11 of 0.0448 µM.

`CC(C)(C)c1cc(NC(=O)Nc2ccc(-c3cn4cc(F)ccc4n3)cc2)no1` yielded an IC50 with MV4-11 of 0.0209 µM.

Turning to `CC(C)(C)c1cc(NC(=O)Nc2ccc(-c3nc4ccccc4o3)cc2)no1`, in the data set on MV4-11, half-maximal inhibition (IC50) required 0.0826 µM.

For the compound `CC(C)(C)c1cc(NC(=O)Nc2ccc(-c3cn4cc(C5CC5)ccc4n3)cc2)no1`, in the data set on MV4-11, the IC50 was found to be 0.0158 µM.

Compound `Cc1cccn2cc(-c3ccc(NC(=O)Nc4cc(C(C)(C)C)on4)cc3)nc12` registered an IC50 with MV4-11 of 0.248 µM.

On to `C#Cc1ccn2cc(-c3ccc(NC(=O)Nc4cc(C(C)(C)C)on4)cc3)nc2c1`, for which the solubility in data set [1] is 0.0102 mg/mL (≈ 0.0255 mM); in data set [2], 5.84 mg/mL (≈ 14.6 mM); in data set [3], 0.0267 mg/mL (≈ 0.0668 mM); in data set [4] it was 4.11 mg/mL (≈ 10.3 mM). Further, in the data set on MV4-11, the IC50 came to 0.00346 µM.

In the case of `CC(C)(C)c1cc(NC(=O)Nc2ccc(-c3cn4ccc(Cl)cc4n3)cc2)no1`, in the data set on MV4-11, the IC50 stood at 0.00591 µM.

Compound `CC(C)(C)c1cc(NC(=O)Nc2ccc(-c3cn4cccnc4n3)cc2)no1` displayed an IC50 with MV4-11 of 0.171 µM.

`Cc1ccc2nc(-c3ccc(NC(=O)Nc4cc(C(C)(C)C)on4)cc3)cn2c1` displayed an IC50 in the data set on MV4-11 of 0.00408 µM.

`CC(C)(C)c1cc(NC(=O)Nc2ccc(-c3cn4cc(Br)ccc4n3)cc2)no1` showed a half-maximal inhibitory concentration (IC50) in the data set on MV4-11 of 0.0445 µM.

In the case of `CC(C)(C)c1cc(NC(=O)Nc2ccc(-c3cc4ccccc4s3)cc2)no1`, in the data set with MV4-11, the IC50 is more than 0.9 µM.

In the case of `Cc1ccn2cc(-c3ccc(NC(=O)Nc4cc(C(C)(C)C)on4)cc3)nc2c1`, the results for the solubility in data set [2] and in data set [4] were 6.83 mg/mL (≈ 17.5 mM) and 3.34 mg/mL (≈ 8.58 mM), respectively. This compound registered an IC50 in the data set on MV4-11 of 0.00079 µM.

The compound `CC(C)(C)c1cc(NC(=O)Nc2ccc(-c3cn4ncccc4n3)cc2)no1` displayed an IC50 in the data set on MV4-11 of 0.059 µM.

The compound `CC(=O)Oc1ccn2cc(-c3ccc(NC(=O)Nc4cc(C(C)(C)C)on4)cc3)nc2c1` gave an IC50 with MV4-11 of 0.0294 µM.

`CC(C)(C)c1cc(NC(=O)Nc2ccc(-c3cn4cccc(C(F)(F)F)c4n3)cc2)no1`: the IC50 in the data set on MV4-11 was more than 0.9 µM.

Compound `CC(C)(C)c1cc(NC(=O)Nc2ccc(-c3cn4c(n3)sc3cc(OCCN5CCOCC5)ccc34)cc2)no1` [QUIZARTINIB] yielded an IC50 in the data set on MV4-11 of 0.00068 µM.

Take `CC(C)(C)c1cc(NC(=O)Nc2ccc(-c3cn4cccc(F)c4n3)cc2)no1`: the IC50 in the data set with MV4-11 stood at 0.0122 µM.

For `CC(C)(C)c1cc(NC(=O)Nc2ccc(-c3cn4cccc(Cl)c4n3)cc2)no1`, in the data set with MV4-11, the IC50 came to 0.353 µM.

Consider `CC(C)(C)c1cc(NC(=O)Nc2ccc(-c3cn4c(Cl)cccc4n3)cc2)no1`, for which 0.0561 µM corresponded to half-maximal inhibition in the data set on MV4-11 (IC50).

Consider `CC(C)(C)c1cc(NC(=O)Nc2ccc(-c3cn4ccccc4n3)cc2)no1`, for which the figures for the solubility in data set [2] and in data set [4] were 5.28 mg/mL (≈ 14.1 mM) and 4.07 mg/mL (≈ 10.8 mM), respectively. Besides, the IC50 with MV4-11 amounted to 0.00309 µM.

With `CC(C)(C)c1cc(NC(=O)Nc2ccc(-c3cn4ccc(Br)cc4n3)cc2)no1`, the IC50 with MV4-11 was 0.00959 µM.

Take `CC(C)(C)c1cc(NC(=O)Nc2ccc(-c3cn4cc(I)ccc4n3)cc2)no1`: the IC50 in the data set with MV4-11 turned out to be 0.0985 µM.

In general, IC50 refers to the concentration that inhibits the measured activity by half. As usually defined, the solubility is the dissolved amount per volume that the medium holds. Low readings indicate a poorly soluble substance, high ones a readily soluble substance.
